Measured values published in ChEMBL document CHEMBL5625169, “Development of novel PEX5-PEX14 protein-protein interaction (PPI) inhibitors based on an oxopiperazine template” (Eur J Med Chem, 2023).

Columns and labels:
[1] = molecular target: CREB-binding protein/Histone acetyltransferase p300 (Homo sapiens, UniProt Q09472+Q92793); assay: Binding affinity to p300-CBP (unknown origin) protein protein interaction assessed as dissociation constant by tryptophan fluorescence assay
HepG2 = assay: Cytotoxicity against human HepG2 cells assessed as reduction in cell viability incubated for 66 hrs by resazurin staining based analysis; format: functional; settings: HepG2, 66 h
In short: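 HepG2 cells seeded at 5000 per well and grown overnight at 37 °C, 5% CO2. Compounds tested in triplicate at 100 to 3.125 µM (twofold dilutions); hygromycin B as cytotoxic control. After 66 h, resazurin added and plates incubated a further 6 h. Fluorescence background-subtracted and normalised to untreated cells; EC50 from sigmoidal dose-response fit.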

Trypanosoma brucei = assay: Antitrypanosomal activity against blood stream form of Trypanosoma brucei Lister 427 MITat 1.2 assessed as parasite growth inhibition incubated for 66 hrs by resazurin dye based assay; format: functional, organism-based; settings: Lister 427 MITat 1.2, 66 h
In short: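 Bloodstream-form Lister 427 (MITat 1.2) parasites maintained in HMI-11 with 10% FBS at 37 °C, 5% CO2. Twofold serial dilutions, 10 per row, in quadruplicate. Final 2×10^3 parasites/mL, 66 h, then resazurin added and incubated to 72 h. Fluorescence read at ex 530/em 585 nm, background subtracted, untreated wells taken as 100% survival. EC50 from sigmoidal dose-response fit.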

[2] = Inhibition of Trypanosoma brucei biotinylated PEX5 /N-terminal His-tagged PEX14 (19 to 84 residues) protein-protein interaction expressed in Escherichia coli BL21 assessed as inhibition constant by AlphaScreen assay
In short: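 TbPEX14 N-terminal domain (aa 19–84) expressed from pETM-11 in E. coli BL21, Ni-NTA then gel filtration in PBS. AlphaScreen competition with serial inhibitor dilution, other components held constant, quadruplicate. Ki = EC50/(1+[LT]/KdL*T), apparent Kd measured for each condition.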

[3] = Selectivity index, ratio of EC50 for cytotoxicity against human HepG2 cells assessed as reduction in cell viability to EC50 for antitrypanosomal activity against blood stream form of Trypanosoma brucei Lister 427 MITat 1.2 assessed as parasite growth inhibition; format: toxicity, cell-based; settings: read-out: Ratio EC50
In short: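 Ratio of HepG2 EC50 (µM) to T. b. brucei EC50. Parasites: bloodstream form, 2×10^3/mL, 66 h plus resazurin to 72 h, quadruplicate.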

[4] = molecular target: Tumour suppressor p53/oncoprotein Mdm2 (Homo sapiens, UniProt P04637+Q00987); assay: Binding affinity to MDM2-p53 (unknown origin) protein protein interaction assessed as dissociation constant by fluorescence polarization assay
Sequence of Tumour suppressor p53/oncoprotein Mdm2 (P04637 whole entry): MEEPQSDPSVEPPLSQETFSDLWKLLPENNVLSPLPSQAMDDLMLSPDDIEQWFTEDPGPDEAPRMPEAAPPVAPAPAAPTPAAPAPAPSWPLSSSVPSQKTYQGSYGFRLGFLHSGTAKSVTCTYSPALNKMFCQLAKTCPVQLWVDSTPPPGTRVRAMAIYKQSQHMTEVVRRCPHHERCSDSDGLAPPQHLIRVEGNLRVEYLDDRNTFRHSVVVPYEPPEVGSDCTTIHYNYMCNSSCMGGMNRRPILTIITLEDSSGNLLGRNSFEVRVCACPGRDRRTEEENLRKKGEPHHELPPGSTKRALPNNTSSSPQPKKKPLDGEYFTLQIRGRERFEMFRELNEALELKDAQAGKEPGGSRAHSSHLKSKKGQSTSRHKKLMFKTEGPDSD
Sequence of Tumour suppressor p53/oncoprotein Mdm2 (Q00987 whole entry): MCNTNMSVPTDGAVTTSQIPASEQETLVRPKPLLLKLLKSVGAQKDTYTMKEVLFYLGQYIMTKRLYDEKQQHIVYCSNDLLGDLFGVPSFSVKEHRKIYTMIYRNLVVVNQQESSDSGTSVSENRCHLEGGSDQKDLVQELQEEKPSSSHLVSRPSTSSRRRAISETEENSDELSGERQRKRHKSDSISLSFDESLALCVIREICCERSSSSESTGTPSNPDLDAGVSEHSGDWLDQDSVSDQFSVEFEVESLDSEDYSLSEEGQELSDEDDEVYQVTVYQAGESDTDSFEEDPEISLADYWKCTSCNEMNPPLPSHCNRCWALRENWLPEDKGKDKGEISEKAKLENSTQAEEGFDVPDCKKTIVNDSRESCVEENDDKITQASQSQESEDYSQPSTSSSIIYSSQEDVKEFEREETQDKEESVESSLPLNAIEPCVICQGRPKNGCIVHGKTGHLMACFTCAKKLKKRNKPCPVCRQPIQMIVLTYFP

Compound | Kd [1] [µM] | EC50 (Trypanosoma brucei) [µM] | Kd [4] [µM] | EC50 (HepG2) [µM] | Ki [2] [µM] | selectivity ratio [3]
CC(C)C[C@@H]1NCCN([C@@H](CC(C)C)C(=O)N2CCN([C@@H](CCC(N)=O)C(N)=O)C(=O)[C@@H]2C)C1=O | 0.53 | – | – | – | – | –
COC(=O)[C@H](Cc1c[nH]c2ccccc12)N1CC(=O)N[C@H](C(=O)NCc2cccc3ccccc23)C1 | – | 10 | – | 33 | 77 | 3.2
COC(=O)[C@H](Cc1ccccc1)N1CC(=O)N[C@@H](Cc2c[nH]c3ccccc23)C1=O | – | 29 | – | 24 | > 1000 | < 1
COC(=O)[C@H](Cc1c[nH]c2ccccc12)N1CC(=O)N[C@@H](Cc2c[nH]c3ccccc23)C1 | – | 5 | – | 17 | 27 | 3.6
O=C1CN(CCc2c[nH]c3ccccc23)C[C@H](Cc2c[nH]c3ccccc23)N1 | – | 7 | – | 12 | 41 | 1.7
COC(=O)[C@H](Cc1c[nH]c2ccccc12)N1CC(=O)N[C@H](C(=O)NCc2ccccc2)C1 | – | > 100 | – | > 100 | 494 | –
O=C1CN(C(=O)Cc2c[nH]c3ccccc23)C[C@H](Cc2c[nH]c3ccccc23)N1 | – | > 100 | – | > 100 | 195 | –
COC(=O)[C@H](Cc1ccccc1)N1CC(=O)N[C@@H](Cc2c[nH]c3ccccc23)C1 | – | 13 | – | 56 | 73 | 4.3
O=C1CN([C@H](CO)Cc2c[nH]c3ccccc23)C[C@H](Cc2c[nH]c3ccccc23)N1 | – | 14 | – | 24 | 48 | 1.7
CC(=O)OC[C@H](Cc1c[nH]c2ccccc12)N1CC(=O)N[C@@H](Cc2c[nH]c3ccccc23)C1 | – | 13 | – | 29 | 58 | 1.8
CC(C)C[C@@H](C(N)=O)N1CCN(C(=O)[C@H](Cc2c[nH]c3ccccc23)N2CCN[C@@H](Cc3ccccc3)C2=O)[C@@H](Cc2ccccc2)C1=O | – | – | 2.9 | – | – | –
NC(=O)[C@H](Cc1ccccc1)N1CC(=O)N[C@@H](Cc2c[nH]c3ccccc23)C1=O | – | > 100 | – | > 100 | > 1000 | –

Second part, led by results:

Kd [1] [µM] | EC50 (Trypanosoma brucei) [µM] | Kd [4] [µM] | Compound | EC50 (HepG2) [µM] | Ki [2] [µM] | selectivity ratio [3]
– | 43 | – | COC(=O)[C@H](Cc1ccccc1)N1CCN[C@@H](Cc2c[nH]c3ccccc23)C1=O | > 100 | 265 | > 2.3
– | 30 | – | COC(=O)[C@H](Cc1c[nH]c2ccccc12)N1CCN[C@@H](Cc2c[nH]c3ccccc23)C1=O | > 100 | 133 | > 3.4
– | 29 | – | COC(=O)[C@H](Cc1c[nH]c2ccccc12)N1C[C@H](Cc2c[nH]c3ccccc23)NC(=O)C1=O | > 100 | 75 | > 3.4
– | > 100 | – | NC(=O)[C@H](Cc1c[nH]c2ccccc12)N1CCN[C@@H](Cc2c[nH]c3ccccc23)C1=O | > 100 | 288 | –
– | > 100 | – | COC(=O)[C@H](Cc1c[nH]c2ccccc12)N1CCN(C(C)=O)[C@@H](Cc2c[nH]c3ccccc23)C1=O | > 100 | 542 | –
– | 5 | – | COC(=O)[C@H](Cc1c[nH]c2ccccc12)N1CCCN[C@@H](Cc2c[nH]c3ccccc23)C1=O | 21 | 53 | 4.2
